Results from different studies.
Lines come from different studies, so protocols differ.
Target: Calcium/calmodulin-dependent protein kinase type 1D (CAMK1D, Homo sapiens, UniProt Q8IU85)

| SMILES | test | setting | remaining binding [%] |
| --- | --- | --- | --- |
| O=C(NCCCN1CCOCC1)c1ccc(Nc2nccc(-c3cc4ccccc4s3)n2)cc1 | binding, competition with immobilised ligand | 1 µM | 48 |
| Cn1nc(C(=O)NCc2ccc(C(=O)O)cc2)cc1-c1ccc2[nH]ccc2c1 | cell-free assay, competition with immobilised ligand | 0.1 µM | 95 |
| O=C(NCC1CCOCC1)c1n[nH]cc1NC(=O)c1c(F)cccc1F | binding, competition with immobilised ligand | 1 µM | 96 |
| FC(F)(F)Oc1cccc(-c2cnc3ccc(-c4ccncc4)nn23)c1 | cell-free assay, competition with immobilised ligand | 5 µM | 67 |
| CNC(=O)Nc1ccc2c(c1)[C@@]1(CC2)OC(=O)N(CC(=O)N(Cc2ccc(F)cc2)[C@@H](C)C(F)(F)F)C1=O | cell-free assay, competition with immobilised ligand | 1 µM | 100 |
| CN(C)c1nccc(-c2cnn3ncccc23)n1 | binding | 1 µM | 100 |
| O=C(N1CCS(=O)(=O)CC1)N1C[C@H](c2ccc(OC(F)(F)F)cc2)C[C@H](c2nc(C3CC3)no2)C1 | cell-free assay, competition with immobilised ligand | 1 µM | 91 |
| Cc1cnn2ncc(-c3ccnc(N(C)C)n3)c2c1 | binding | 1 µM | 100 |
| O=S(=O)(NC1CCC(c2cc(F)ccc2F)(S(=O)(=O)c2ccc(Cl)cc2)CC1)C(F)(F)F (stereo not shown) | cell-free assay, competition with immobilised ligand | 1 µM | 79 |
| O=C(c1ccc(Nc2ncc(Cl)c(-c3cc4ccccc4s3)n2)cc1)N1CCC(N2CCCC2)CC1 | binding, competition with immobilised ligand | 1 µM | 29 |
| COc1ccc2c(c1)O[C@@H](c1ccc(OC)c(OC)c1)C[C@H]2NC(=O)C1(c2ccc3c(c2)OC(F)(F)O3)CC1 | cell-free assay, competition with immobilised ligand | 1 µM | 94 |
| CN(C)c1nccc(-c2cnc3ncccn23)n1 | binding | 1 µM | 80 |
| Cc1nc(C2CCN(C(=O)c3ccc(OC(F)(F)F)cc3N)CC2)c2ncc(N3CCN(C)CC3)cc2n1 | cell-free assay, competition with immobilised ligand | 1 µM | 100 |
| C[C@H]1CCN(c2nccc(-c3cnn4ncccc34)n2)C1 | binding | 1 µM | 95 |
| O=C(c1ccc(Nc2nccc(-c3cc4ccccc4s3)n2)cc1)N1CCC(N2CCCC2)CC1 | binding, competition with immobilised ligand | 1 µM | 31 |
| C[C@@H](c1ccc(-n2cnc3c(N)ncnc32)cc1)N1CCc2nn(C)c(Cc3ccccc3)c2C1=O | binding, competition with immobilised ligand | 0.1 µM | 95 |
| COc1cnc(Nc2cccc(S(N)(=O)=O)c2)nc1N1CCN(c2ccccc2)C(=O)C1 | binding, competition with immobilised ligand | 1 µM | 99 |
| c1cncc(-c2cccc(Nc3nccc(NC4CCCCC4)n3)c2)c1 | binding, competition with immobilised ligand | 10 µM | 72 |
| F[C@@H]1CCN(c2nccc(-c3cnn4ncccc34)n2)C1 | binding | 1 µM | 100 |
| CNC(=O)c1ccc(Nc2ncc(C(F)(F)F)c(NCc3nccnc3N(C)S(C)(=O)=O)n2)cc1 | cell-free assay, competition with immobilised ligand | 0.1 µM | 100 |
| N[C@@H]1CCN(c2nccc(-c3cnn4ncccc34)n2)C1 | binding | 1 µM | 100 |
| CCN1CCN(Cc2ccc(C(=O)Nc3ccc(C)c(Oc4ccc5c(c4)CC(=O)N5)c3)cc2C(F)(F)F)CC1 | binding, competition with immobilised ligand | 1 µM | 52 |
